Records with an inconclusive call do not appear. Activity calls are given as the source filed them.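 The calls were made as follows: active = viability below 80% at one or more tested concentrations, meaning the compound is toxic to the cells; inconclusive = replicate runs disagree on whether viability fell below 80%; inactive = viability of 80% or more at every dose.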
Tests used:
[1] = system: Vero E6 viability, CellTiter-Glo luminescence, 72 h; test: Vero E6 cell cytotoxicity, dose response, cytotoxicity control for PfM18AAP inhibitor project, set 2 (AID 602225)
How it was run: (§1)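 Assay system – Vero E6 cells · Quantity – 3000 cells/well · Compound – 10 points, 2-fold steps · Timing – 72 h compound treatment, 37 °C · Signal – CellTiter-Glo luminescence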

[2] = as above; conditions: Vero E6 viability, CellTiter-Glo luminescence, 72 h; at 50 µM (top of the series)
How it was run: as §1

SMILES	CC50 [1] [µM]	viability [2]
COc1ccc(CCNC(c2ccccc2)c2ccccc2)cc1OC	32.6	–
COc1ccc(CCCN2CCN(C)CC2)cc1OC	–	100% (inactive)
Oc1ccc(-c2csc(Nc3ncccn3)n2)cc1O	–	90.7% (inactive)
CN1CCN(CCCc2ccc(O)c(O)c2)CC1	–	93.4% (inactive)
CCc1ccc(NC(=O)Cc2nc(-c3ccc(O)c(O)c3)cs2)cc1	28.7	–
COc1ccc(CCN(C)c2c3ccccc3nc3ccccc23)cc1OC	27.8	–
Oc1ccc(CCNc2c3ccccc3nc3ccccc23)cc1O	30.9	–
COc1ccc(CCNc2c3ccccc3nc3ccccc23)cc1OC	13.9	–
CN1CCN(CCc2ccc(O)c(O)c2)CC1	–	103% (inactive)
CN1CCN(c2nc(-c3ccc(O)c(O)c3)cs2)CC1	–	102% (inactive)
Oc1ccc(CCNc2ccnc3ccccc23)cc1O	–	100% (inactive)
